Sampled rows, rich in hits. Any-hit rate of the full collection: about 2.3%.
HTRA1 inh: HTRA1 (human) protease inhibition; hit rate 0.5% among 340,000; AID 504803; recombinant HTRA1, FP-rhodamine activity-based probe, fluorescence polarization; inhibition, % at 5.96 µM; Q92743; in the data active = inhibition above about 36%;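 also: 0% = enzyme with DMSO and 100% = wells lacking enzyme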
Target sequence (Q92743 whole entry, looked up): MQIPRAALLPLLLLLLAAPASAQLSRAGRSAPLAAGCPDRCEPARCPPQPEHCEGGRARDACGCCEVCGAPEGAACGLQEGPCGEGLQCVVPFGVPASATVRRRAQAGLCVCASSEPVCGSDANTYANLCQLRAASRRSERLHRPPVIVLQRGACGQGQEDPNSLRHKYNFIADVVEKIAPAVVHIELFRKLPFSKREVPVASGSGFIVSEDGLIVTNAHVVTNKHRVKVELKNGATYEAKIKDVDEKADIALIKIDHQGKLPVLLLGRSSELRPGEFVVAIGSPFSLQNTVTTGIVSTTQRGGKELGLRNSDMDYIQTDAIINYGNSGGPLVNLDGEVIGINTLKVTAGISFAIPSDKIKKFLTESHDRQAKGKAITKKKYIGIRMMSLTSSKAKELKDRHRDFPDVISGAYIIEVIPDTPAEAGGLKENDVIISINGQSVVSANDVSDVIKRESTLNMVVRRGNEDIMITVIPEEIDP
SIAE primary: human SIAE inhibition, primary screen; AID 1053197; hit rate 0.69% among 370,000; Q9HAT2; inhibition, % at 9.66 µM; SIAE FP-Rh probe binding, fluorescence polarization;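 active = inhibition above a cutoff: mean of compounds within the control limits plus 3 SD of those, cut at about 17% in these data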;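 also: 0% = plate median of compound wells and 100% = probe without SIAE protein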
pPAFAH FP inh: pPAFAH (human) enzyme inhibition. Q13093. recombinant pPAFAH, FP-rhodamine probe fluorescence polarization. inhibition, % at 3.39 µM. hit rate 1.5% among 330,000. AID 463082;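 active = inhibition above the mean inhibition across the screen plus 3 SD, cut at about 25% in these data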;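 also: inhibitors block binding of the rhodamine activity-based probe so polarization drops; 0% = enzyme with DMSO and 100% = wells lacking pPAFAH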
TCR-CD3 inh: blocks the human TCR-CD3 interaction. TAMRA-labeled TCR probe fluorescence, biochemical. inhibition, % at 9.4 µM. hit rate 0.37% among 360,000. AID 651800; in the data active = inhibition above about 19%;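 also: recombinant mutant TCR 2C K166C tagged with TAMRA read by polarization; 0% = receptor in buffer alone and 100% = receptor with positive control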
mABHD4 FP: inhibits mouse alpha/beta hydrolase domain 4; Q8VD66; purified mABHD4, FP-Rh probe fluorescence polarization; inhibition, % at 8.92 µM; hit rate 0.54% among 370,000;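 active = inhibition exceeding the mean over every tested compound plus 3 SD, cut at about 30% in these data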;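 also: 0% = plate median of compound wells and 100% = S159A mutant with DMSO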
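Assay system: mABHD4 protein; medium: HEPES pH 7.0, NaCl, Pluronic buffer; dosing: 8.92 µM, single dose; schedule: 45 min + 60 min at 25 °C; signal: FP readout, ex 525 nm / em 598 nm; read-out: normalized percent inhibition of probe labeling; repeats: single replicate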
pPAFAH FP conf: confirmation of human plasma PAF acetylhydrolase (pPAFAH) inhibitors. shares compounds with pPAFAH FP inh. recombinant pPAFAH, FP-Rh probe fluorescence polarization. inhibition, % at 3.39 µM. hit rate 72% among 2,300. AID 463230;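 active = mean inhibition of the triplicate above the hit cutoff set for the earlier primary screen, cut at about 25% in these data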;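 also: 0% = enzyme with DMSO and 100% = wells lacking pPAFAH enzyme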
An asterisk follows results filed as active; · = not tested or not shown.

SMILES	HTRA1 inh	SIAE primary	pPAFAH FP inh	TCR-CD3 inh	mABHD4 FP	pPAFAH FP conf
O=C(O)CN1C(=O)/C(=C\c2cc(Br)ccc2OCc2ccc([N+](=O)[O-])cc2)SC1=S	-50.1	-10.5	58.9*	-0.5	17.4	58.1*
COC(=O)[C@]12C=CCN1[C@H](c1ccc(Cl)cc1)c1c(c3ccccc3n1S(=O)(=O)c1ccc(C)cc1)C2	·	-12.8	·	·	-41.6	·
C[C@@H]1[C@@H](c2ccccc2)c2cc3ccccc3nc2C(=O)C[C@@H]1C(=O)N1CCCC1	·	-4.3	·	·	6.1	·
COc1ccc(C(=O)NCCS(=O)(=O)NCc2ccc3c(c2)OCO3)cc1	2.7	0.0	38.9*	1.1	-2.9	-3.2
CC(C)(C)c1ccc(C(=O)Nc2cccc3ncccc23)cc1	-2.5	6.4	1.2	-4.0	-3.7	·
COC(=O)C1=C(C)N(Cc2cccc(C(F)(F)F)c2)C(=NCc2ccccc2C(F)(F)F)NC1c1cccc(F)c1 (stereo not drawn)	·	-5.1	·	5.0	21.6	·
CCCC1NC(=O)c2cccnc2-n2c1nc1ccc(Br)cc1c2=O (stereo not drawn)	1.9	-1.8	·	-1.2	1.1	·
O=C(N/N=C/c1ccoc1)c1ccccc1	-3.0	3.4	2.4	0.9	-5.2	·
CN(C)c1ccc(C(=O)OCC(=O)NCCC2=CCCCC2)cc1	4.0	-7.3	37.7*	-1.0	-2.9	24.2
CCOc1ccc(N2CC(C(=O)Nc3ccc(F)cc3F)CC2=O)cc1 (stereo not drawn)	1.1	4.6	36.9*	-2.9	6.9	-5.2
COc1cc(N2C(=O)NC3CC2(C)Oc2ccccc23)cc(OC)c1OC (stereo not drawn)	0.9	-0.3	35.2*	-4.3	-3.2	1.9
O=C(NNC(=O)c1cc2ccccc2cc1O)Nc1ccccc1F	21.9	5.0	65.5*	13.4	17.6	37.4*
O=C(c1coc(=O)c(Br)c1)N1CCCc2ccccc21	14.0	-12.5	43.4*	1.1	16.2	5.9
Nc1ccc2nc(-c3cccnc3)[nH]c2c1	19.0	-5.0	39.5*	-5.2	11.4	-0.1
O=c1c2ccccc2n(Cc2ccco2)n1[C@@H](Cc1ccccc1)Cn1cc(C2CCCC2)nn1	·	4.8	·	·	-0.8	·
O=S(=O)(c1cccs1)N1CCC(c2cn3ccccc3n2)CC1	·	3.1	·	·	2.1	·
CCCCOc1ccc(C(=O)NNC(=S)NC(=O)CC)cc1	10.2	·	7.5	·	·	·
COc1ccc(N(Cc2cc3cccc(C)c3[nH]c2=O)S(=O)(=O)c2ccc(OC)cc2)cc1	0.7	-1.6	65.8*	-1.8	2.4	2.4
COCc1cc(=O)n2[nH]c(-c3ccsc3-n3c(C)ccc3C)cc2n1	35.2	-11.0	46.4*	-5.6	14.7	18.5
O=C(c1ccccc1)c1nn(-c2ccccc2)c2nnc(Cc3ccccc3)c(=O)n12	-46.4	-8.9	41.0*	-2.8	-8.2	30.2*
CSc1ccc(COC(=O)c2cc([N+](=O)[O-])ccc2N2CCOCC2)cc1	-14.5	4.3	40.3*	1.9	-12.0	42.2*
COc1ccc(-c2coc3cc(OC(=O)N4CCOCC4)ccc3c2=O)cc1	0.9	-4.9	50.8*	1.2	1.1	42.7*
COC(=O)[C@]12C[C@H](CC(=O)N3CCN(C(=O)c4ccco4)CC3)C(=O)N(CCC3=CCCCC3)C1=C[C@H](C1CCCC1)O[C@@H]2C	·	-5.2	·	·	0.4	·
O=[N+]([O-])c1cc(Br)cc(C=Nc2ccc3c(c2)OCO3)c1O	3.2	-15.8	40.9*	8.3	25.5	51.8*
Cc1ccc(O)c(NC(=O)c2cccc(S(=O)(=O)N3CCCCC3)c2)c1	-18.8	-2.6	-4.0	-6.1	3.0	·
SMILES	HTRA1 inh	SIAE primary	pPAFAH FP inh	TCR-CD3 inh	mABHD4 FP	pPAFAH FP conf
O=C(O)c1cc(N/N=C/c2ccc(N3CCOCC3)s2)ccc1Cl	25.8	20.6*	73.9*	6.9	43.5*	18.9
O=S(=O)(Nc1cccc(-c2ccc(N3CCCCCC3)nn2)c1)c1ccc(F)cc1	-45.5	-10.2	19.6	3.2	-42.0	·
Oc1cccc(/C=N/NC(=S)NCCN2CCOCC2)c1O	3.0	-0.2	40.9*	6.2	13.9	5.9
COc1ccc(C(=O)N/C(=C\c2ccc(Cl)cc2)C(=O)NCc2ccncc2)cc1	-0.4	-1.2	·	-4.5	-6.0	·
CNC(=S)N/N=C/c1ccccc1Cl	-6.0	6.7	-1.5	-10.2	3.1	·
CCN(Cc1cn(Cc2ccccc2)nn1)S(=O)(=O)c1ccccc1Br	·	-1.5	·	·	-1.8	·
CCC(C)Sc1nc2c(c(=O)[nH]1)C(c1cccs1)C1=C(CCCC1=O)N2 (stereo not drawn)	-2.5	-1.1	38.0*	-3.8	1.8	19.8
O=C1NN(c2ccc(F)c(Cl)c2)C(=O)/C1=C\c1cccc(OC(=O)c2cccs2)c1	34.8	-0.7	40.2*	5.0	31.8*	40.9*
CC(C)Oc1ccc(CNCCC2(C(C)C)CCOC(C)(C)C2)cc1 (stereo not drawn)	3.9	5.2	56.8*	2.9	-1.3	4.8
Cc1ccc(C2C(/C=C3/SC(=S)NC3=O)=C(c3cccs3)Oc3ccccc32)cc1 (stereo not drawn)	-89.0	-14.4	38.5*	-2.8	-43.6	47.5*
CC1(C(=O)Nc2cnc3ccccc3c2)CCN1Cc1ccccc1OC(F)F (stereo not drawn)	·	0.4	·	3.7	-7.0	·
O=C(O)c1[nH]c2ccccc2c1NS(=O)(=O)Cc1ccccc1	4.9	2.2	38.5*	6.7	1.6	6.1
COc1cc(/C=N/NC(=O)c2ccc(CN3C(=O)c4cccc5cccc3c45)cc2)cc(OC)c1O	-3.4	12.2	38.4*	0.5	14.0	20.3
Cc1cc(/C=C2/SC(=S)N(c3cccc(C(F)(F)F)c3)C2=O)c(C)n1-c1cccnc1	-18.6	·	44.0*	·	·	42.2*
CN(C)c1ccnc(SCc2ccccc2Cl)c1C#N	-31.4	-7.0	34.7*	5.5	-2.1	23.2
O=C(O)CN1C(=O)/C(=C\c2cc(Br)ccc2OCc2ccccc2F)SC1=S	-80.3	-12.6	52.3*	-12.2	-12.4	67.3*
CCC(=O)N1CCC1(C)C(=O)Nc1cc(-c2ccccc2)nn1C (stereo not drawn)	·	-2.5	·	5.4	-1.9	·
COc1ccc(C)cc1NC(=O)CCCNC(=O)Cn1cnc2sc(C)c(C)c2c1=O	2.8	-3.0	4.7	-7.8	-6.2	·
CC(C)n1c(=O)c2ccccc2n1S(C)(=O)=O	·	-0.8	·	-7.3	2.8	·
CCOc1cc(/C=N/NC(=O)c2cc(C)n(-c3ccc(F)cc3)c2C)ccc1O	-0.2	4.1	13.7	5.4	4.7	·
CCOc1ccc(-n2c(SCC(=O)Nc3ccccc3-c3ccccc3)nnc2-c2ccccc2)cc1	·	-1.9	·	·	-12.7	·
O=C(CN1C(=O)CSC1=O)NCc1ccccc1	5.5	-1.5	78.4*	-2.1	-0.7	-6.8
COc1ccc(/C=N/Nc2nc(-c3cccc(S(=O)(=O)N4CCCC4)c3)cs2)cc1OC	-1.9	0.9	6.8	-1.6	8.1	·
N#Cc1c(SCC(=O)Nc2nc3ccc(Br)cc3s2)sc2c(O)cc(=O)[nH]c12	-16.6	-49.0	51.2*	15.3	-4.4	41.7*
Oc1c(Cl)c(Cl)c2ncccc2c1Cl	7.6	1.9	·	-5.9	1.9	·

From PubChem
